Data set [1] is described as follows: Mouse snapshot 5 h PK study. To be noted: female, CD-1, mouse, plasma, po, 25 mg/kg. Format: in vivo. An outline of the steps: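 Two female CD-1 mice received a single oral 25 mg/kg dose in 5% DMA/60% PEG300/35% D5W. Blood was collected into K2EDTA pre-dose and at 0.5, 1, 3 and 5 h, kept on ice, and spun to plasma stored at −80 °C. Quantitation was by LC-MS/MS against plasma standard curves (1/x² weighting) after acetonitrile/methanol precipitation with verapamil internal standard. AUC was calculated by trapezoidal integration.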

In another data set the target is CYP3A4 (Homo sapiens, UniProt P08684). Kind of data set: Human cytochrome P450 inhibition assay, 3A4. The class given is in vitro ADME. As to conditions: human liver microsomes, 0 – 50 μM. A general note: Liver microsomes are a subcellular fraction often used to study metabolism.
A short description of data set [2]: Mouse dose tolerability/proportionality study. The class given is in vivo.
A short description of data set [3]: Mouse plasma protein binding. Format: in vitro ADME.
The test system of a further data set is Staphylococcus aureus. The data set can be described thus: MIC assay, S. aureus. The class given is cell-based.
Another data set concerns Acinetobacter baumannii. The data set can be described thus: MIC assay, A. baumannii. Format: cell-based.
The nature of data set [4]: Human plasma protein binding. The class given is in vitro ADME.
For a further data set, the system named is Klebsiella pneumoniae. Kind of data set: MIC assay, K. pneumoniae. The class given is cell-based.
For the next data set, the system named is Pseudomonas aeruginosa. Kind of data set: MIC assay, P. aeruginosa. The class given is cell-based.
The subject of data set [5] is Enterococcus faecium NCTC 7171 (ATCC 19434). The data set can be described thus: Antibacterial growth inhibition. The class given is cell-based. To be noted: ATCC19434|NCTC7171, read-out: E. faecium MIC.
Another data set has as its target T1, CYP1A2 (Homo sapiens, UniProt P05177).
T1 sequence (P05177 1-516): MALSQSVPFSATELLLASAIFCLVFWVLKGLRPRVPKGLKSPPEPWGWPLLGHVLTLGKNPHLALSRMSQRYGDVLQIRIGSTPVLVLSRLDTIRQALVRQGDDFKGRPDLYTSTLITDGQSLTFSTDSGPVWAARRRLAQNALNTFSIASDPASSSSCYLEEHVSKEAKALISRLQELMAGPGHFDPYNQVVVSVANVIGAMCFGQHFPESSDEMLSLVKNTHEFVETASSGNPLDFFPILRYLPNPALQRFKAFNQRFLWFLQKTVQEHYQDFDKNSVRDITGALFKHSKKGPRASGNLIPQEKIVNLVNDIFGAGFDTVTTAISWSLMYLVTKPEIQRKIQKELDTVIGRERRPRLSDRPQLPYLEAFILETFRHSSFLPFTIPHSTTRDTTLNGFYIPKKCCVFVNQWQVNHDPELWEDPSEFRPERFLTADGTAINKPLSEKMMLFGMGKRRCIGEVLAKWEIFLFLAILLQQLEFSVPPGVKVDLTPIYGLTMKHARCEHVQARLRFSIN
Kind of data set: Human cytochrome P450 inhibition assay, 1A2. The class given is in vitro ADME. To be noted: human liver microsomes, 0 – 50 μM.

Data set [6] has as its system E. faecium NCTC 7171. Kind of data set: Griess assay for intrabacterial NO release. Format: cell-based, Enterococcus faecium. To be noted: 100 μM, 24 h and 48 h. An outline of the steps:
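E. faecium NCTC 7171 was started from a single colony in Mueller-Hinton medium and grown to OD600 0.4. The culture was split into untreated, test compound (100 μM) and DEA-NONOate (100 μM) batches. At 24 h and 48 h, samples were centrifuged and supernatants mixed with fresh Griess reagent for 30 min at rt. A548 was read, and nitrite was estimated against sodium nitrite standards (50–0.78 μM, 2-fold, in Mueller-Hinton).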
Background: Griess reagent forms a coloured azo dye with nitrite.

The next data set addresses CYP2C19 (Homo sapiens, UniProt P33261). The data set can be described thus: Human cytochrome P450 inhibition assay, 2C19. Format: in vitro ADME. To be noted: human liver microsomes, 0 – 50 μM.
The test system of data set [7] is E. faecium NCTC 7171. The data set can be described thus: Minimum bactericidal concentration. To be noted: Enterococcus faecium, NCTC7171, read-out: minimal bactericidal concentration (MBC). Format: cell-based. The procedure, abridged: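 MBC was taken from the broth microdilution MIC plate. Mid-log E. faecium (OD600 0.2–0.3) was diluted 1:1000 into cation-adjusted Mueller-Hinton II broth with 1% IsoVitaleX, with test compound typically at 200–0.1 μg/mL, and incubated overnight at 37 °C. Wells were mixed, serially diluted 10-fold in DPBS and plated on Mueller-Hinton plus 1% IsoVitaleX agar. Colonies were counted after 2 d at 37 °C.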

Another data set deals with CYP2D6 (Homo sapiens, UniProt P10635). The data set can be described thus: Human cytochrome P450 inhibition assay, 2D6. The class given is in vitro ADME. As to conditions: human liver microsomes, 0 – 50 μM.
The next data set has as its target CYP2C9 (Homo sapiens, UniProt P11712). Kind of data set: Human cytochrome P450 inhibition assay, 2C9. Format: in vitro ADME. As to conditions: human liver microsomes, 0 – 50 μM.
The test system of the next data set is E. faecium EN 2966. The data set can be described thus: MIC assay, vancomycin-resistant E. faecium EN 2966. Format: cell-based, Enterococcus faecium.
Another data set relates to E. faecium. As to conditions: cited from earlier work.

Values after ≈ are worked out from the molar mass of the structure shown.

The term AUC(0-t) denotes exposure summed from dosing to a finite time, without extrapolation to infinity. By MIC is commonly meant the least concentration at which growth counts as inhibited.

Sequence of CYP2C19 (P33261 whole entry): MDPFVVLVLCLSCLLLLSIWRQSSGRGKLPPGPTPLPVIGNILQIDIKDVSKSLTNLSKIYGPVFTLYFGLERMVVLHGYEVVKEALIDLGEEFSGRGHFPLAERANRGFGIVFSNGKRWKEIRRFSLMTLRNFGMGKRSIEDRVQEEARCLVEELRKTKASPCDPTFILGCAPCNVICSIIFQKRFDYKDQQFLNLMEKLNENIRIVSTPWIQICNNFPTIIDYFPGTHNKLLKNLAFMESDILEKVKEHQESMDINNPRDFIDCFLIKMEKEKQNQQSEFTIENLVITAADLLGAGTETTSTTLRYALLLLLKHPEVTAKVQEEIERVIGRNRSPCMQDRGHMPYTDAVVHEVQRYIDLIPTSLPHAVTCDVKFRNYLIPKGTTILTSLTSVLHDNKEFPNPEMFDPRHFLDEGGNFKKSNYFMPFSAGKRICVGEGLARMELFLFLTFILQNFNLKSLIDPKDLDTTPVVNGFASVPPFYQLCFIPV
Sequence of CYP2C9 (P11712 whole entry): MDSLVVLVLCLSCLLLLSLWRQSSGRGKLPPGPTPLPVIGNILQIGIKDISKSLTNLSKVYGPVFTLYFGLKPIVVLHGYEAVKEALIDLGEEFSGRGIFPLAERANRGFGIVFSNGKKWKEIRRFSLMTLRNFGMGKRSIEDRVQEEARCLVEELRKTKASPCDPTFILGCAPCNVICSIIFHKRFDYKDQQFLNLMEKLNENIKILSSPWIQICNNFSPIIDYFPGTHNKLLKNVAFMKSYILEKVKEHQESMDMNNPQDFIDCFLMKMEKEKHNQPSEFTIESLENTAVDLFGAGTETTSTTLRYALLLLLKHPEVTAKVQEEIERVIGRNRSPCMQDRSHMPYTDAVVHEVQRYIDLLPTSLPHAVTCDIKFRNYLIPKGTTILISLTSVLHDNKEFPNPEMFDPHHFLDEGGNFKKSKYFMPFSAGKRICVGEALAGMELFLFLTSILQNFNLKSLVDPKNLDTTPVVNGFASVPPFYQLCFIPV
Sequence of CYP2D6 (P10635 whole entry): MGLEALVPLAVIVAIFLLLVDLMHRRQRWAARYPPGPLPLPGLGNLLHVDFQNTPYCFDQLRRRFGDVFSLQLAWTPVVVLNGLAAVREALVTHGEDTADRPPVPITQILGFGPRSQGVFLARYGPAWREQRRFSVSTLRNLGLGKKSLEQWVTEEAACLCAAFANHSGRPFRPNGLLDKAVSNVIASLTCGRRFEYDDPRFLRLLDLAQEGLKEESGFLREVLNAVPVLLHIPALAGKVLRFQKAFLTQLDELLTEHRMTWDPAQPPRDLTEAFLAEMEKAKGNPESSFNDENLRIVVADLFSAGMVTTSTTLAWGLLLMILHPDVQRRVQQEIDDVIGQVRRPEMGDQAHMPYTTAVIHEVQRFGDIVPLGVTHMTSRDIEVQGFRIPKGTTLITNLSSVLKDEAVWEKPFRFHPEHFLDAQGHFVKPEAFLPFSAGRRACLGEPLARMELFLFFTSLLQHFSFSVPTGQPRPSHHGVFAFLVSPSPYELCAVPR
Sequence of CYP3A4 (P08684 whole entry): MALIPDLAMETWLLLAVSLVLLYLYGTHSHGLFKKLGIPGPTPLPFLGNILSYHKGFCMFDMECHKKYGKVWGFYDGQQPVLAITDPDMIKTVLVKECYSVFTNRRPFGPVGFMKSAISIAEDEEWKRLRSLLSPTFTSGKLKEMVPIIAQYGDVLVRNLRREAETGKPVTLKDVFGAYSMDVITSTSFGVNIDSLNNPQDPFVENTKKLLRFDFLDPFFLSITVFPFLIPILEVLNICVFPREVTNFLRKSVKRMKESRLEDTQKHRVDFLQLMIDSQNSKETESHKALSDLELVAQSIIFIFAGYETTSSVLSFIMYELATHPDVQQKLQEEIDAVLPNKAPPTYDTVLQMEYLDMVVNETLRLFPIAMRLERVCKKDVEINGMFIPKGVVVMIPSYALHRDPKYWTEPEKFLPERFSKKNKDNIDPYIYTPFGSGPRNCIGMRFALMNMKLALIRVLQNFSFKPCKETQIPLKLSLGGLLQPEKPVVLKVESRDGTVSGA

As to `O=C(NNC(=O)c1cc2cc(Cl)cc(Cl)c2s1)c1ccc([N+](=O)[O-])o1` [Compound 22], the AUC(0-t) in [1] came to 43800 ng·h/mL.
Same read-out and setting: in the case of `O=C(NNC(=O)c1cc2cc(C(F)(F)F)cc(Cl)c2s1)c1ccc([N+](=O)[O-])o1` [Compound 25] it was 111000 ng·h/mL.
For the compound `O=C(NNC(=O)c1sc2cc(Cl)ccc2c1Cl)c1ccc([N+](=O)[O-])o1` [JSF-3269], on CYP3A4, the “inhibition of human cytochrome P450 3A4” value is given as “not a significant inhibitor”. Moreover, the “exposure (AUC0-24h) dose proportionality” value in [2] (mice, 50, 150 and 300 mg/kg po) is “appeared to plateau between 150 and 300 mg/kg”. The dose tolerability entry in [2] (mice, doses up to the highest level tested of 300 mg/kg po) is “tolerated”. For the same compound, the “binding to mouse plasma” value in [3] is recorded as 99.99%. The MIC was 16 µM (≈ 6.4 µg/mL) against Staphylococcus aureus; above 120 µM with Acinetobacter baumannii; above 120 µM in the data set with Klebsiella pneumoniae; above 120 µM in the data set with Pseudomonas aeruginosa; 1.9 to 3.8 µM (≈ 0.76 to 1.52 µg/mL) in data set [5]; “the same MIC as versus the NCTC 7171 strain” in the data set on E. faecium EN 2966. The “binding to human plasma” value in data set [4] is reported as 99.3%. In addition, at CYP1A2, the “inhibition of human cytochrome P450 1A2” value was “not a significant inhibitor”. For the same compound, in the data set with E. faecium NCTC 7171 [6], the “intracellular release of NO• (nitrite in supernatant)” value is reported as “no evidence was found to support the intracellular release of NO•”. In addition, on CYP2C19, the “inhibition of human cytochrome P450 2C19” value is listed as “not a significant inhibitor”. In the data set with E. faecium NCTC 7171 [7], the MBC was 7.7 to 15 µM (≈ 3.08 to 6 µg/mL). Further, the “inhibition of human cytochrome P450 2D6” value at CYP2D6 is recorded as “not a significant inhibitor”. Moreover, the “inhibition of human cytochrome P450 2C9” value on CYP2C9 was “not a significant inhibitor”.
With `O=C(NNC(=O)c1cc2ccccc2s1)c1ccc([N+](=O)[O-])o1` [JSF-2827, N'-(benzo[b]thiophene-2-carbonyl)-5-nitrofuran-2-carbohydrazide], the MIC in [5] stood at 0.75 µM (≈ 0.248 µg/mL).
Turning to `O=C1CN(/N=C/c2ccc([N+](=O)[O-])o2)C(=O)N1` [nitrofurantoin], the “in vitro efficacy versus E. faecium” value in the data set on E. faecium is listed as “limited in vitro efficacy”.

(Values after PMC12949657 (Journal of medicinal chemistry, 2024).)
